Legend:
[1] = system: Trypanosoma brucei brucei; test: Antitrypanosomal activity against Trypanosoma brucei brucei Lister 427 bloodstream forms incubated for 72 hrs by resazurin based assay; format: functional, organism-based; conditions: for IC50: Lister 427, 72 h; for IC90: Lister 427, time 72 hrs
How it was run: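 T. brucei was screened first at 10 μM, with pentamidine as the reference and internal control. IC50 was determined when growth inhibition was above 50%, reported with a 95% confidence interval for the mean curve of the independent assays.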

[2] = Selectivity index, ratio of CC50 for human THP1 cells to IC50 for antitrypanosomal activity against Trypanosoma brucei brucei Lister 427 bloodstream forms; format: toxicity; conditions: read-out: Ratio CC50/IC50
How it was run: (§1)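 Selectivity index was calculated as THP1 CC50 divided by parasite IC50.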

[3] = Cytotoxicity in human THP-1 cells assessed as reduction in cell viability incubated for 48 hrs hrs by MTT assay; format: toxicity, cell-based
[4] = system: Leishmania infantum; test: Antileishmanial activity against luciferase-expressing Leishmania infantum (MHOM/MA/67/ITMAP-263) axenic amastigotes incubated for 72 hrs by resazurin based assay relative to control; format: functional, organism-based; conditions: MHOM/MA/67/ITMAP-263, 72 h, in the assay text read “promastigotes” for “axenic amastigotes”
[5] = Selectivity index, ratio of CC50 for human THP1 cells to IC50 for Antileishmanial activity against luciferase-expressing Leishmania infantum (MHOM/MA/67/ITMAP-263) axenic amastigotes incubated for 72 hrs by resazurin based assay relative to control; format: toxicity; conditions: in the assay text read “promastigotes” for “axenic amastigotes”, read-out: Ratio CC50/IC50; how it was run: as §1

| SMILES | IC50 [1] | IC90 [1] | selectivity ratio [2] | CC50 at 48 h [3] | IC50 [4] | selectivity ratio at 72 h [5] |
| --- | --- | --- | --- | --- | --- | --- |
| OCCCOc1cccc(Nc2ncnc3c(N/N=C/c4ccc(O)c(O)c4)ncnc23)c1 | 2.29 µM | 5.67 µM | 4 | 25 µM |  |  |
| NNc1ncnc2c(Nc3cccc(OCCCO)c3)ncnc12 | 9.89 µM | 24.1 µM | > 10 | > 100 µM |  |  |
| COc1cc(/C=N/Nc2ncnc3c(Nc4ccc(OCCCO)cc4)ncnc23)ccc1O | 3.76 µM | 9.22 µM | 14 | 50 µM |  |  |
| OCCCOc1ccc(Nc2ncnc3c(N/N=C/c4ccc(O)cc4)ncnc23)cc1 | 12.9 µM | 88.3 µM | 3 | 50 µM |  |  |
| OCCCOc1cccc(Nc2ncnc3c(N/N=C/c4cc(O)c(O)c(O)c4)ncnc23)c1 | 3.26 µM | 14.5 µM | 15 | 50 µM |  |  |
| OCCCOc1ccc(Nc2ncnc3c(N/N=C/c4cc(O)c(O)c(O)c4)ncnc23)cc1 | 6.95 µM | 20.5 µM | > 14 | > 100 µM |  |  |
| NNc1ncnc2c(Nc3ccc(OCCCO)cc3)ncnc12 | 3.03 µM | 35.8 µM | > 33 | > 100 µM |  |  |
| COc1ccc(/C=N/Nc2ncnc3c(Nc4ccc(OCCCO)cc4)ncnc23)cc1O | 2.6 µM | 8.73 µM | 19 | 50 µM |  |  |
| OCCCOc1ccc(Nc2ncnc3c(N/N=C/c4ccc(O)c(O)c4)ncnc23)cc1 | 1.9 µM | 2.07 µM | 5 | 25 µM |  |  |
| CCCCCCCCCCCCCCCCOP(=O)([O-])OCC[N+](C)(C)C [MILTEFOSINE] |  |  |  | 30.9 µM | 2.21 µM | 1.3 |
| N=C(N)c1ccc(OCCCCCOc2ccc(C(=N)N)cc2)cc1 [PENTAMIDINE] | 0.00405 µM |  | 12800 | 51.8 µM |  |  |

Continued, in another order:

| IC50 [1] | IC90 [1] | SMILES | selectivity ratio [2] | CC50 at 48 h [3] | IC50 [4] | selectivity ratio at 72 h [5] |
| --- | --- | --- | --- | --- | --- | --- |
| 6.18 µM | 21.2 µM | OCCCOc1cccc(Nc2ncnc3c(N/N=C/c4ccc(O)cc4)ncnc23)c1 | 8 | 50 µM |  |  |
| 3.88 µM | 8.36 µM | Oc1cc(/C=N/Nc2ncnc3c(Nc4cccc(OCc5ccncc5)c4)ncnc23)cc(O)c1O | > 26 | > 100 µM |  |  |
| 6.12 µM | 17.6 µM | COc1cc(/C=N/Nc2ncnc3c(Nc4cccc(OCCCO)c4)ncnc23)cc(OC)c1OC | 8 | 50 µM |  |  |
| 12.4 µM | 255 µM | COc1cc(/C=N/Nc2ncnc3c(Nc4ccc(OCCCO)cc4)ncnc23)cc(OC)c1O | 4 | 50 µM |  |  |
| 1.73 µM | 1.75 µM | Oc1ccc(/C=N/Nc2ncnc3c(Nc4cccc(OCc5ccncc5)c4)ncnc23)cc1O | > 58 | > 100 µM |  |  |
| 2.72 µM | 8.17 µM | COc1ccc(/C=N/Nc2ncnc3c(Nc4cccc(OCCCO)c4)ncnc23)cc1OC | > 37 | > 100 µM |  |  |
| 3.41 µM | 37.2 µM | COc1cc(/C=N/Nc2ncnc3c(Nc4cccc(OCc5ccncc5)c4)ncnc23)cc(OC)c1O | > 29 | > 100 µM |  |  |
| 0.94 µM | 1.24 µM | NNc1ncnc2c(Nc3cccc(OCc4ccncc4)c3)ncnc12 | > 107 | > 100 µM | 3.13 µM | > 32 |
| 3.32 µM | 37.7 µM | COc1cc(/C=N/Nc2ncnc3c(Nc4ccc(OCCCO)cc4)ncnc23)cc(OC)c1OC | > 30 | > 100 µM |  |  |
| 8.59 µM | 25.5 µM | COc1ccc(/C=N/Nc2ncnc3c(Nc4ccc(OCCCO)cc4)ncnc23)cc1OC | 6 | 50 µM |  |  |
| 6.57 µM | 18.7 µM | COc1ccc(/C=N/Nc2ncnc3c(Nc4cccc(OCCCO)c4)ncnc23)cc1O | 8 | 50 µM |  |  |
| 13.4 µM | 44.9 µM | COc1cc(/C=N/Nc2ncnc3c(Nc4cccc(OCCCO)c4)ncnc23)ccc1O | 1 | 25 µM |  |  |
| 6.06 µM | 18.1 µM | COc1cc(/C=N/Nc2ncnc3c(Nc4cccc(OCCCO)c4)ncnc23)cc(OC)c1O | 4 | 50 µM |  |  |

From ChEMBL document CHEMBL5143753, “Pyrimido[5,4-d]pyrimidine-Based Compounds as a Novel Class of Antitrypanosomal and Antileishmanial Agents” (ACS Med Chem Lett, 2022)
